Experimental data collected from several papers.
ache: Acetylcholinesterase (ache, Electrophorus electricus, UniProt O42275)
Chrna7: Neuronal acetylcholine receptor subunit alpha-7 (Chrna7, Rattus norvegicus, UniProt Q05941)

With `CNC(=O)c1ccc(-c2cnn3ccc(C(=O)N(C)c4ccc(Cl)c(C(=O)O)c4)cc23)cc1` the IC50 was over 30 µM (Ephrin type-A receptor 4 (EPHA4, Homo sapiens, UniProt P54764); enzyme activity; inhibitor).
The IC50 of `CCCCCCCCCC(=O)N[C@@H](CCCN=C(N)N)C(=O)N[C@H](C(=O)N[C@@H](CCCCN)C(=O)N[C@@H](CCCN=C(N)N)C(=O)CCl)C(C)C` is reported as 0.00134 µM (Furin (FURIN, Homo sapiens, UniProt P09958); enzyme activity; inhibitor).
`C#CCN(C)CCCOc1cccc(CN(C)c2c3c(nc4ccc(C)cc24)CCCC3)c1` has an IC50 of 5.36 µM (ache; enzyme activity; inhibitor; Ellman).
For `COc1ccc2c3c([nH]c2c1)CCN(C)CC3`, the IC50 was 10.2 µM (Chrna7; ion current; antagonist; two-electrode voltage clamp; oocytes).
`CNC(=O)c1ccc(-c2cnn3ccc(C(=O)N(C)c4ccc(Cl)c(C(=O)OC)c4)cc23)cc1` gave an IC50 of over 30 µM (Tyrosine-protein kinase receptor UFO (AXL, Homo sapiens, UniProt P30530); enzyme activity; inhibitor).
`CC(C)C[C@H](NC(=O)[C@H]1O[C@@H]1C(=O)O)C(=O)NCCCCN=C(N)N` gave an IC50 of 0.025 µM (Pro-cathepsin H (Homo sapiens, UniProt P09668); enzyme activity; inhibitor).
The IC50 of `C#CCN(C)CCCCCCCCOc1cccc(CN(C)c2c3c(nc4ccc(C)cc24)CCCC3)c1` is reported as 32.2 µM (ache; enzyme activity; inhibitor; Ellman).
For `COc1ccc2[nH]c3c(c2c1)CCN(C)CC3`, the IC50 was 11.4 µM (Chrna7; ion current; antagonist; two-electrode voltage clamp; oocytes).
